The values below come from ChEMBL document CHEMBL1817564, “Recognition of HIV TAR RNA by triazole linked neomycin dimers” (Bioorg Med Chem Lett, 2011).

pIC50, pKd: −log10 of the molar value. Calls of active or inactive are those of the source. No cut-off for these calls is given here. Where only a bound is given, the exact number is not on record here.

In test [1] the test system is Nucleic Acid. Put plainly: Binding affinity to HIV1 TAR RNA assessed as change in melting temperature at HIV1 TAR RNA to compound ratio of 1 at pH 6.8 by UV thermal denaturation assay. In kind it is nucleic-acid assay. Particulars: Human immunodeficiency virus 1. The procedure, abridged: (§1)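 UV melting of HIV-1 TAR RNA (1 µM/strand) with ligand at 1 µM (ratio 1) in 100 mM KCl, 10 mM SC, 0.5 mM EDTA, pH 6.8. Tm taken from first-derivative plots of absorbance versus temperature; ΔTm is relative to RNA alone.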

For test [2], the system named is Nucleic Acid. Put plainly: Binding affinity to HIV1 TAR RNA assessed as melting temperature at HIV1 TAR RNA to compound ratio of 1 at pH 6.8 by UV thermal denaturation assay. Format: nucleic-acid assay. Particulars: Human immunodeficiency virus 1. The gist of the method: as §1
Test [3] relates to Nucleic Acid. Put plainly: Binding affinity to HIV1 TAR RNA at […] up to 3 by CD Spectroscopy. In kind it is nucleic-acid assay. The settings on record: Human immunodeficiency virus 1. The procedure, abridged:
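CD titration of HIV TAR RNA with incremental additions of neomycin dimer, covering drug/duplex ratio (rdd) 0 to 3. Read-out is molar ellipticity.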

The test system of test [4] is Nucleic Acid. Put plainly: Inhibition of HIV1 TAR RNA. In kind it is nucleic-acid assay, Human immunodeficiency virus 1.
The subject of test [5] is Nucleic Acid. Put plainly: Binding affinity to HIV1 TAR RNA assessed as melting temperature at compound to TAR RNA ratio of 2 at pH 6.8 by UV thermal denaturation assay. Particulars: Human immunodeficiency virus 1. In kind it is nucleic-acid assay. The gist of the method: (§2)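 TAR RNA UV thermal denaturation in 100 mM KCl, 10 mM SC, 0.5 mM EDTA, pH 6.8, with dimer:RNA at 2:1. Tm taken from first-derivative plots.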

For test [6], the system named is Nucleic Acid. Put plainly: Binding affinity to HIV1 TAR RNA assessed as change in melting temperature at compound to TAR RNA ratio of 4 at pH 6.8 by UV thermal denaturation assay. In kind it is nucleic-acid assay. The settings on record: Human immunodeficiency virus 1.
The test system of test [7] is Nucleic Acid. Put plainly: Binding affinity to HIV1 TAR RNA assessed as change in melting temperature at compound to TAR RNA ratio of 2 at pH 6.8 by UV thermal denaturation assay. Particulars: Human immunodeficiency virus 1. Format: nucleic-acid assay. The gist of the method:
as §2

The test system of test [8] is Nucleic Acid. Put plainly: Binding affinity to HIV1 TAR RNA assessed as melting temperature at compound to TAR RNA ratio of 4 at pH 6.8 by UV thermal denaturation assay. Format: nucleic-acid assay. The settings on record: Human immunodeficiency virus 1.

Take `C/C(CCc1cn(C[C@H]2O[C@@H](O[C@@H]3[C@@H](O)[C@H](N)C[C@H](N)[C@H]3O[C@H]3O[C@H](CN)[C@@H](O)[C@H](O)[C@H]3N)[C@H](O)[C@@H]2O[C@H]2O[C@@H](CN)[C@@H](O)[C@H](O)[C@H]2N)nn1)=C(/C)CCc1cn(C[C@H]2O[C@@H](O[C@@H]3[C@@H](O)[C@H](N)C[C@H](N)[C@H]3O[C@H]3O[C@H](CN)[C@@H](O)[C@H](O)[C@H]3N)[C@H](O)[C@@H]2O[C@H]2O[C@@H](CN)[C@@H](O)[C@H](O)[C@H]2N)nn1`: the ΔTm (as a rule, the change in melting temperature against a reference sample) in the test with Nucleic Acid [1] was 7.6 °C. Besides, the Tm (usually the temperature at which the thermal transition is half complete) in the test with Nucleic Acid [2] is 76.4 °C.
As for `NC[C@@H]1O[C@H](O[C@H]2[C@@H](O)[C@H](O[C@@H]3[C@@H](O)[C@H](N)C[C@H](N)[C@H]3O[C@H]3O[C@H](CN)[C@@H](O)[C@H](O)[C@H]3N)O[C@@H]2Cn2cc(COCc3cn(C[C@H]4O[C@@H](O[C@@H]5[C@@H](O)[C@H](N)C[C@H](N)[C@H]5O[C@H]5O[C@H](CN)[C@@H](O)[C@H](O)[C@H]5N)[C@H](O)[C@@H]4O[C@H]4O[C@@H](CN)[C@@H](O)[C@H](O)[C@H]4N)nn3)nn2)[C@H](N)[C@@H](O)[C@@H]1O`, the ΔTm with Nucleic Acid [1] stood at 10.2 °C. The Tm in the test with Nucleic Acid [2] was 79.1 °C. Besides, in the test with Nucleic Acid [3], the result was Active.
Take `NC[C@@H]1O[C@H](O[C@H]2[C@@H](O)[C@H](O[C@@H]3[C@@H](O)[C@H](N)C[C@H](N)[C@H]3O[C@H]3O[C@H](CN)[C@@H](O)[C@H](O)[C@H]3N)O[C@@H]2Cn2cc(CCCCCCc3cn(C[C@H]4O[C@@H](O[C@@H]5[C@@H](O)[C@H](N)C[C@H](N)[C@H]5O[C@H]5O[C@H](CN)[C@@H](O)[C@H](O)[C@H]5N)[C@H](O)[C@@H]4O[C@H]4O[C@@H](CN)[C@@H](O)[C@H](O)[C@H]4N)nn3)nn2)[C@H](N)[C@@H](O)[C@@H]1O`: the ΔTm in the test with Nucleic Acid [1] worked out at 6.1 °C. In addition, in the test on Nucleic Acid [2], the Tm turned out to be 74.9 °C.
`NC[C@@H]1O[C@H](O[C@H]2[C@@H](O)[C@H](O[C@@H]3[C@@H](O)[C@H](N)C[C@H](N)[C@H]3O[C@H]3O[C@H](CN)[C@@H](O)[C@H](O)[C@H]3N)O[C@@H]2Cn2cc(COCCCCCCCCOCc3cn(C[C@H]4O[C@@H](O[C@@H]5[C@@H](O)[C@H](N)C[C@H](N)[C@H]5O[C@H]5O[C@H](CN)[C@@H](O)[C@H](O)[C@H]5N)[C@H](O)[C@@H]4O[C@H]4O[C@@H](CN)[C@@H](O)[C@H](O)[C@H]4N)nn3)nn2)[C@H](N)[C@@H](O)[C@@H]1O`: the ΔTm in the test on Nucleic Acid [1] is 5.4 °C. Further, in the test on Nucleic Acid [2], the Tm was 74.3 °C.
For `NC[C@@H]1O[C@H](O[C@H]2[C@@H](O)[C@H](O[C@@H]3[C@@H](O)[C@H](N)C[C@H](N)[C@H]3O[C@H]3O[C@H](CN)[C@@H](O)[C@H](O)[C@H]3N)O[C@@H]2Cn2cc(Cc3cccc(Cc4cn(C[C@H]5O[C@@H](O[C@@H]6[C@@H](O)[C@H](N)C[C@H](N)[C@H]6O[C@H]6O[C@H](CN)[C@@H](O)[C@H](O)[C@H]6N)[C@H](O)[C@@H]5O[C@H]5O[C@@H](CN)[C@@H](O)[C@H](O)[C@H]5N)nn4)c3)nn2)[C@H](N)[C@@H](O)[C@@H]1O`, in the test with Nucleic Acid [1], the ΔTm is 9.3 °C. Besides, the Tm with Nucleic Acid [2] came to 78.2 °C.
As to `NC[C@@H]1O[C@H](O[C@H]2[C@@H](O)[C@H](O[C@@H]3[C@@H](O)[C@H](N)C[C@H](N)[C@H]3O[C@H]3O[C@H](CN)[C@@H](O)[C@H](O)[C@H]3N)O[C@@H]2CO)[C@H](N)[C@@H](O)[C@@H]1O` [FRAMYCETIN], the ΔTm in the test with Nucleic Acid [1] stood at 0.2 °C. In the test with Nucleic Acid [4], the pIC50 – broadly, −log10 of the IC50, conventionally taken in molar units – is 6.38 and the pKd – broadly, the Kd on a negative log10 scale, so that one unit is a factor of ten – is over 6.00. For the same compound, the Tm with Nucleic Acid [2] is 69.1 °C.
Turning to `NC[C@@H]1O[C@H](O[C@H]2[C@@H](O)[C@H](O[C@@H]3[C@@H](O)[C@H](N)C[C@H](N)[C@H]3O[C@H]3O[C@H](CN)[C@@H](O)[C@H](O)[C@H]3N)O[C@@H]2Cn2cc(Cc3ccc(Cc4cn(C[C@H]5O[C@@H](O[C@@H]6[C@@H](O)[C@H](N)C[C@H](N)[C@H]6O[C@H]6O[C@H](CN)[C@@H](O)[C@H](O)[C@H]6N)[C@H](O)[C@@H]5O[C@H]5O[C@@H](CN)[C@@H](O)[C@H](O)[C@H]5N)nn4)cc3)nn2)[C@H](N)[C@@H](O)[C@@H]1O`, in the test with Nucleic Acid [1], the ΔTm is 9.6 °C. The Tm in the test with Nucleic Acid [2] was 78.5 °C.
For the compound `NC[C@@H]1O[C@H](O[C@H]2[C@@H](O)[C@H](O[C@@H]3[C@@H](O)[C@H](N)C[C@H](N)[C@H]3O[C@H]3O[C@H](CN)[C@@H](O)[C@H](O)[C@H]3N)O[C@@H]2Cn2cc(CCCc3cn(C[C@H]4O[C@@H](O[C@@H]5[C@@H](O)[C@H](N)C[C@H](N)[C@H]5O[C@H]5O[C@H](CN)[C@@H](O)[C@H](O)[C@H]5N)[C@H](O)[C@@H]4O[C@H]4O[C@@H](CN)[C@@H](O)[C@H](O)[C@H]4N)nn3)nn2)[C@H](N)[C@@H](O)[C@@H]1O`, the ΔTm with Nucleic Acid [1] amounted to 9.3 °C; in the test with Nucleic Acid [6], 12.4 °C; in the test on Nucleic Acid [7], 11.5 °C. Besides, the results for the Tm in the test with Nucleic Acid [2], in the test with Nucleic Acid [5] and with Nucleic Acid [8] were 78.2 °C, 80.4 °C and 81.3 °C, respectively.
With `NC[C@@H]1O[C@H](O[C@H]2[C@@H](O)[C@H](O[C@@H]3[C@@H](O)[C@H](N)C[C@H](N)[C@H]3O[C@H]3O[C@H](CN)[C@@H](O)[C@H](O)[C@H]3N)O[C@@H]2Cn2cc(CCCCc3cn(C[C@H]4O[C@@H](O[C@@H]5[C@@H](O)[C@H](N)C[C@H](N)[C@H]5O[C@H]5O[C@H](CN)[C@@H](O)[C@H](O)[C@H]5N)[C@H](O)[C@@H]4O[C@H]4O[C@@H](CN)[C@@H](O)[C@H](O)[C@H]4N)nn3)nn2)[C@H](N)[C@@H](O)[C@@H]1O`, the ΔTm in the test on Nucleic Acid [1] was 8.2 °C. In the test on Nucleic Acid [2], the Tm was 77.1 °C.
With `NC[C@@H]1O[C@H](O[C@H]2[C@@H](O)[C@H](O[C@@H]3[C@@H](O)[C@H](N)C[C@H](N)[C@H]3O[C@H]3O[C@H](CN)[C@@H](O)[C@H](O)[C@H]3N)O[C@@H]2Cn2cc(COCCCCCCCCCCCCOCc3cn(C[C@H]4O[C@@H](O[C@@H]5[C@@H](O)[C@H](N)C[C@H](N)[C@H]5O[C@H]5O[C@H](CN)[C@@H](O)[C@H](O)[C@H]5N)[C@H](O)[C@@H]4O[C@H]4O[C@@H](CN)[C@@H](O)[C@H](O)[C@H]4N)nn3)nn2)[C@H](N)[C@@H](O)[C@@H]1O`, the ΔTm in the test on Nucleic Acid [1] came to 3.3 °C. Besides, in the test with Nucleic Acid [2], the Tm is 72.1 °C.
